{
  "source": "ChEMBL document CHEMBL2311339",
  "about": "“Identification of GZD824 as an orally bioavailable inhibitor that targets phosphorylated and nonphosphorylated breakpoint cluster region-Abelson (Bcr-Abl) kinase and overcomes clinically acquired mutation-induced resistance against imatinib” (J Med Chem, 2013)",
  "key": {"[1]": {"target": "Tyrosine-protein kinase ABL1 (Homo sapiens, UniProt P00519, H396P)", "type": "cell-based"}, "BaF3 [2]": {"tested_on": "BaF3", "test": "Antitumor activity against mouse BA/F3 cells expressing BCR-ABL T315I mutant allografted in SCID mouse assessed as increased survival at 1 to 20 mg/kg/day, po qd for 10 days", "type": "functional, organism-based"}, "[3]": {"test": "Tmax in rat at 25 mg/kg, po", "type": "ADME, organism-based", "design": "dose 25 mg/kg, route oral", "conditions": "in vivo", "method_in_brief": "(§1)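 Bismesylate salt given to rats as a single iv dose of 5 mg/kg or a single oral dose of 25 mg/kg. Plasma drug levels were followed over time to derive the PK parameters. The 12 h and 24 h plasma levels come from the oral 25 mg/kg dose.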"}, "[4]": {"test": "Apparent permeability from apical to basolateral side in human Caco2 cells by LC-MS/MS analysis", "type": "ADME, cell-based", "conditions": "Caco-2"}, "[5]": {"test": "Cytotoxicity against mouse BA/F3 cells expressing BCR-ABL F486S mutant assessed as growth inhibition after 72 hrs by CCK-8 assay", "conditions": "BaF3, 72 h"}, "BaF3 [6]": {"tested_on": "BaF3", "test": "Antitumor activity against mouse BA/F3 cells expressing BCR-ABL T315I mutant allografted in SCID mouse assessed as inhibition of tumor growth at 5 to 10 mg/kg/day, po qd for 14 days", "type": "functional, organism-based", "method_in_brief": "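Ba/F3 cells stably expressing Bcr-Abl (wild type or mutant) were grown in RPMI 1640 with 10% FBS and no IL-3, then suspended in saline (2.5 × 10^7 cells/mL) and given as 0.2 mL s.c. in the right flank. Groups were randomised at 100−200 mm3. Once-daily oral gavage for 14 days in DMSO/Cremophor/ethanol/saline vehicle; reference imatinib 50 or 100 mg/kg/day. Volume L × W²/2 every 2 days; n = 10; t test versus vehicle.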"}, "[7]": {"target": "Mast/stem cell growth factor receptor Kit (Homo sapiens) (UniProt P10721)", "sequence (P10721 whole entry)": "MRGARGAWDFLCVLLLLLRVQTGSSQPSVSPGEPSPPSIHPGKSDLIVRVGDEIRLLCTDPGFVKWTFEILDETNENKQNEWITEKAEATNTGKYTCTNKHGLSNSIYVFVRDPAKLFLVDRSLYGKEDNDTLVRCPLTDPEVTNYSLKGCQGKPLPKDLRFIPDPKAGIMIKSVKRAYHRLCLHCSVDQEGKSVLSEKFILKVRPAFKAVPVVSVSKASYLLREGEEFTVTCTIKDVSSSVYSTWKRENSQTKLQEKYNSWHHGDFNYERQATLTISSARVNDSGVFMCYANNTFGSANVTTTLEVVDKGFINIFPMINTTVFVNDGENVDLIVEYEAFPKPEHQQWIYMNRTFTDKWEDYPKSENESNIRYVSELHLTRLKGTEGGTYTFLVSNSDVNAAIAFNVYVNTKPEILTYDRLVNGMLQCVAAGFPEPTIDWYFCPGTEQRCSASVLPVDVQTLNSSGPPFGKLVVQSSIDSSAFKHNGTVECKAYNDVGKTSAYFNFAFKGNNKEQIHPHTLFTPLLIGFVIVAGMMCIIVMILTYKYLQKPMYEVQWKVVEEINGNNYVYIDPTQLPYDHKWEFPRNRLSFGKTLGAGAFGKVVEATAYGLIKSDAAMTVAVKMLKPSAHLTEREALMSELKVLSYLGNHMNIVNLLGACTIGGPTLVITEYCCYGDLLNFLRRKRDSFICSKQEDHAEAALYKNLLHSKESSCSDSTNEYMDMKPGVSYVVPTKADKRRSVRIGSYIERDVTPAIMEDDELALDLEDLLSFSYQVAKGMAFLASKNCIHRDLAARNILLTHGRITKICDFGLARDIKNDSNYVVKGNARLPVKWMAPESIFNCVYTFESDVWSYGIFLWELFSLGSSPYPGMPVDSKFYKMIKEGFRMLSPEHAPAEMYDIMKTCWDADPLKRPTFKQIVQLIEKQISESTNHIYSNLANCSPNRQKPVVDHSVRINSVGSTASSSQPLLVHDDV", "test": "Binding affinity to KIT (unknown origin) at 10 nM after 2 hrs by FRET assay"}, "BaF3 [8]": {"tested_on": "BaF3", "test": "Antitumor activity against mouse BA/F3 cells expressing BCR-ABL E255K mutant allografted in po dosed SCID mouse assessed as reduction of hepatosplenomegaly administered qd for 14 days", "type": "functional, organism-based"}, "[9]": {"target": "Tyrosine-protein kinase ABL1 (Homo sapiens, UniProt P00519)", "test": "Binding affinity to phosphorylated wild type ABL1 (unknown origin) after 1 hr"}, "K562 [10]": {"tested_on": "K562", "test": "Antitumor activity against human K562 cells xenografted in po dosed mouse assessed as inhibition of tumor growth administered qd for 14 days", "type": "functional, organism-based", "method_in_brief": "(§2)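 K562 cells suspended in normal saline (2.5 × 10^7 cells/mL), 0.2 mL injected subcutaneously into the right flank. Mice were randomised once mean tumour volume reached 100−200 mm3. Oral gavage once daily for 14 days, in 1% DMSO/22.5% Cremophor/7.5% ethanol/69% saline. Tumour volume (L × W²/2) and body weight taken every 2 days; recurrence followed 20 days after dosing stopped. n = 10/group; unpaired t test versus vehicle.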"}, "[11]": {"target": "Angiopoietin-1 receptor (Homo sapiens) (UniProt Q02763)", "test": "Binding affinity to TIE2 (unknown origin) at 10 nM after 2 hrs by FRET assay"}, "[12]": {"target": "Voltage-gated inwardly rectifying potassium channel KCNH2 (Homo sapiens, UniProt Q12809)", "test": "Inhibition of human ERG expressed in CHO cells at up to 30 uM after 2.5 hrs by Rb+ efflux assay", "type": "cell-based"}, "Cytochrome P450 1A2": {"target": "Cytochrome P450 1A2 (Homo sapiens, UniProt P05177)", "sequence (P05177 whole entry)": "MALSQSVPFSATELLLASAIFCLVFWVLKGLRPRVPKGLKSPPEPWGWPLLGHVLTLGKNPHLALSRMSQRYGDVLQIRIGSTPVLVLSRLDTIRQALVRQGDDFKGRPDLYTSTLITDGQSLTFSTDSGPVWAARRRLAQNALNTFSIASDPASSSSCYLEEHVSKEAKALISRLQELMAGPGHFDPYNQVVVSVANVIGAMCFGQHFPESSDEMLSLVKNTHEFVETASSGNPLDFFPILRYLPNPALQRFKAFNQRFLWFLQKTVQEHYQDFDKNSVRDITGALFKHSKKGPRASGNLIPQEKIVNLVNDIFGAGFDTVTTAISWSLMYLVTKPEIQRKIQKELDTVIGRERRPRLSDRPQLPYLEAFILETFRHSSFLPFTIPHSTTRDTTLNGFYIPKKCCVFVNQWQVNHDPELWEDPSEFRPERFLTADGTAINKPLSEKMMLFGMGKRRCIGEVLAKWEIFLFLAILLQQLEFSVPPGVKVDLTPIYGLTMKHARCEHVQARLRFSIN", "test": "Inhibition of human recombinant CYP1A2 at 30 uM after 30 mins", "type": "ADME", "conditions": "recombinant enzyme, 0.5 h"}, "[13]": {"test": "Apparent permeability from basolateral to apical side in human Caco2 cells by LC-MS/MS analysis", "type": "ADME, cell-based", "conditions": "Caco-2"}, "[14]": {"test": "Cytotoxicity against mouse BA/F3 cells expressing BCR-ABL E255V mutant assessed as growth inhibition after 72 hrs by CCK-8 assay", "conditions": "BaF3, 72 h"}, "[15]": {"test": "Cytotoxicity against mouse BA/F3 cells expressing BCR-ABL E355G mutant assessed as growth inhibition after 72 hrs by CCK-8 assay", "conditions": "BaF3, 72 h"}, "[16]": {"test": "Cytotoxicity against mouse BA/F3 cells expressing BCR-ABL F317V mutant assessed as growth inhibition after 72 hrs by CCK-8 assay", "conditions": "BaF3, 72 h"}, "[17]": {"target": "Tyrosine-protein kinase ABL1 (Homo sapiens, UniProt P00519, T315I)", "test": "Binding affinity to non phosphorylated ABL1 T315I mutant (unknown origin) after 1 hr"}, "[18]": {"test": "AUC (0 to t) in rat at 5 mg/kg, iv", "type": "ADME, organism-based", "design": "dose 5 mg/kg, route intravenous", "conditions": "plasma", "method_in_brief": "as §1"}, "K562 [19]": {"tested_on": "K562", "test": "Antitumor activity against human K562 cells xenografted in mouse assessed as reduction in tumor size at 2 to 10 mg/kg, po qd for 2 days", "type": "functional, organism-based"}, "BaF3 [20]": {"tested_on": "BaF3", "test": "Antitumor activity against mouse BA/F3 cells expressing BCR-ABL T315I mutant allografted in po dosed SCID mouse assessed as reduction of hepatosplenomegaly administered qd for 14 days", "type": "functional, organism-based"}, "[21]": {"target": "Tyrosine-protein kinase ABL1 (Homo sapiens, UniProt P00519, Y253F)", "test": "Inhibition of human recombinant ABL1 Y253F mutant expressed in insect cells after 30 mins by FRET assay", "type": "cell-based"}, "[22]": {"target": "Platelet-derived growth factor receptor alpha (Homo sapiens) (UniProt P16234)", "test": "Binding affinity to PDGFRalpha (unknown origin) at 10 nM after 2 hrs by FRET assay"}, "[23]": {"target": "Tyrosine-protein kinase ABL1 (Homo sapiens, UniProt P00519, F317I)", "test": "Binding affinity to non phosphorylated ABL1 F317I mutant (unknown origin) after 1 hr"}, "[24]": {"target": "Tyrosine-protein kinase ABL1 (Homo sapiens, UniProt P00519, Q252H)", "test": "Binding affinity to non phosphorylated ABL1 Q252H mutant (unknown origin) after 1 hr"}, "Mus musculus": {"tested_on": "Mus musculus", "test": "Toxicity in human K562 cells xenografted mouse assessed as mortality", "type": "organism-based", "conditions": "in vivo", "method_in_brief": "as §2"}, "[25]": {"target": "Fibroblast growth factor receptor (Homo sapiens) (UniProt P22607+P11362+P22455+P21802)", "sequence (P11362 whole entry, looked up)": "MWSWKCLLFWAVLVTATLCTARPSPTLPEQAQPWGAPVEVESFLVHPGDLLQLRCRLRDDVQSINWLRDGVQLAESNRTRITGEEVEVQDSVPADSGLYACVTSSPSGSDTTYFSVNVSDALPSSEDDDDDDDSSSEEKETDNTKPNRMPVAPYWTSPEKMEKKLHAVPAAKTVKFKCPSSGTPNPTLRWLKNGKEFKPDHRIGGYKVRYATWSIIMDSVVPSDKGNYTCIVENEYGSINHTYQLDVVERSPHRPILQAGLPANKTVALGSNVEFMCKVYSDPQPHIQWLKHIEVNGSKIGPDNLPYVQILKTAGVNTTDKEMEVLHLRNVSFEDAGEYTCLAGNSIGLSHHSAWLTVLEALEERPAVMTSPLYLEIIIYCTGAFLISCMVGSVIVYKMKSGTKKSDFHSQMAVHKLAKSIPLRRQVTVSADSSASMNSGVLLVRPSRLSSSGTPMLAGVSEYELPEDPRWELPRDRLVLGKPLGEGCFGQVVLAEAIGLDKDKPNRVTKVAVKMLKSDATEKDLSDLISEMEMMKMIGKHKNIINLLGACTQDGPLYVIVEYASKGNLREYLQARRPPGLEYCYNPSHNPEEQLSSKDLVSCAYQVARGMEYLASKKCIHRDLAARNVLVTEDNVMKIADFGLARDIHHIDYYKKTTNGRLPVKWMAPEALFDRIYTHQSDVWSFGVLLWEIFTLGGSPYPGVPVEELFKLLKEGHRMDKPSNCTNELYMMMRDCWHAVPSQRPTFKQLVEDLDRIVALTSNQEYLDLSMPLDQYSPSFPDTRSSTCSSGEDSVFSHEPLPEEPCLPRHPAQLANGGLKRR", "sequence (P21802 whole entry, looked up)": "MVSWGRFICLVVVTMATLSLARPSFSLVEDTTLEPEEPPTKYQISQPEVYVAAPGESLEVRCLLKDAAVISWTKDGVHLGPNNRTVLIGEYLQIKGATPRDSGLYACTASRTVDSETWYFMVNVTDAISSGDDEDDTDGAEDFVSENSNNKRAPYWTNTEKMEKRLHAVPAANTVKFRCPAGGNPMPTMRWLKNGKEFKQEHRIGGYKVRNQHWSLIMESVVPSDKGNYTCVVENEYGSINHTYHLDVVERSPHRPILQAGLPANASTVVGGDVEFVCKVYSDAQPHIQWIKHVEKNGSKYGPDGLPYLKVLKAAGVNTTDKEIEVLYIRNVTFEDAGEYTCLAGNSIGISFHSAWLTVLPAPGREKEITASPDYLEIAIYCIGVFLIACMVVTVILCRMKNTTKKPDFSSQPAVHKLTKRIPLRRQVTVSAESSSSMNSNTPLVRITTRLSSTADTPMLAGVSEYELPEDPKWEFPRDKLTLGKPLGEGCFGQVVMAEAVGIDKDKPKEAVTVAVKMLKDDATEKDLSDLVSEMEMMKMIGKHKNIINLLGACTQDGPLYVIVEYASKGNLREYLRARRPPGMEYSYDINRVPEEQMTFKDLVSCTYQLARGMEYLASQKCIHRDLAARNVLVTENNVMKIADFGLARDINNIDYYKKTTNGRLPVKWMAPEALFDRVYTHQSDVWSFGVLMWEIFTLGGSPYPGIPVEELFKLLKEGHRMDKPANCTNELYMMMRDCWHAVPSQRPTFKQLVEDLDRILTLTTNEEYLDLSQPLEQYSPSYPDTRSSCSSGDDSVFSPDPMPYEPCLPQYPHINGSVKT", "sequence (P22455 whole entry, looked up)": "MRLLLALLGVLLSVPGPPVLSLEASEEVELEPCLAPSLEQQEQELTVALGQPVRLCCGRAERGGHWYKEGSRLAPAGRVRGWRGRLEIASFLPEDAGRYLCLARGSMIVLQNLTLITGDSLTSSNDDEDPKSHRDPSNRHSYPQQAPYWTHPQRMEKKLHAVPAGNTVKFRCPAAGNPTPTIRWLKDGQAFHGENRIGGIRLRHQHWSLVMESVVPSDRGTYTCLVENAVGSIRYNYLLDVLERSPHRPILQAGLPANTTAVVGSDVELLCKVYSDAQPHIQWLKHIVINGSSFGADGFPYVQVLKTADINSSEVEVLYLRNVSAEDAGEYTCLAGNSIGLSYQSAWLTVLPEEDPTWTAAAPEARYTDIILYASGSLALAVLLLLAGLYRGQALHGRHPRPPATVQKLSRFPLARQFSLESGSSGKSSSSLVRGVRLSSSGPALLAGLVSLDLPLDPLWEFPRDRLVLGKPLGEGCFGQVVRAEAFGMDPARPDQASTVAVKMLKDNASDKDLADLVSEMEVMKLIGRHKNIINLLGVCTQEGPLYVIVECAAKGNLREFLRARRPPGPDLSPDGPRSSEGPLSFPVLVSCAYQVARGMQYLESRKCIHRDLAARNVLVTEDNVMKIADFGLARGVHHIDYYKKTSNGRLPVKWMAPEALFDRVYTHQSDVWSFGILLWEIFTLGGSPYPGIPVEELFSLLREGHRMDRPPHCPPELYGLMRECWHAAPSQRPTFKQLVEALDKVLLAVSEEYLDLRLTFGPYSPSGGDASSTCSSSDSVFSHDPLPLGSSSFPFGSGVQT", "sequence (P22607 whole entry, looked up)": "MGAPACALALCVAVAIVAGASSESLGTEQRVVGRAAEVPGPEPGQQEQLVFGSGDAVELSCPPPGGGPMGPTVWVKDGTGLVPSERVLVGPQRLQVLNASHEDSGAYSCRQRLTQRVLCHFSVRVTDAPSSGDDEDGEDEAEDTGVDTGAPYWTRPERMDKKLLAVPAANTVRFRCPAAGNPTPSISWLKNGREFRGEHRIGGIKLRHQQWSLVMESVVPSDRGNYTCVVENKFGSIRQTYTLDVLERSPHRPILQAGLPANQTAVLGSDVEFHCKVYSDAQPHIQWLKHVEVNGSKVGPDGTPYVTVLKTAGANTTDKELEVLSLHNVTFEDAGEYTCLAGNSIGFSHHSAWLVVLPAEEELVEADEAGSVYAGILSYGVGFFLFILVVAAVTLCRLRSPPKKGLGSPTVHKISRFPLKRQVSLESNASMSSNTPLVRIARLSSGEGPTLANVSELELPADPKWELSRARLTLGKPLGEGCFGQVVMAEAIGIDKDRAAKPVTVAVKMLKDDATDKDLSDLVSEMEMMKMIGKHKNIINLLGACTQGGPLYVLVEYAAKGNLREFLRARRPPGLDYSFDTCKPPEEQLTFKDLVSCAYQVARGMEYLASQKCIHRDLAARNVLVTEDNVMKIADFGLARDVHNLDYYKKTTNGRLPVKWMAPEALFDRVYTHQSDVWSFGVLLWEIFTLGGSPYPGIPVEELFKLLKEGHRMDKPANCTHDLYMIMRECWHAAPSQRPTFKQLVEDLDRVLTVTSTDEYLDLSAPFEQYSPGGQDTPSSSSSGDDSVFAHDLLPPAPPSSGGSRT", "test": "Binding affinity to FGFR (unknown origin) at 10 nM after 2 hrs by FRET assay", "type": "protein assay"}, "[26]": {"test": "Antitumor activity against mouse BA/F3 cells expressing BCR-ABL T315I mutant allografted in SCID mouse assessed as increase in median survival at 10 mg/kg/day, po qd for 10 days", "type": "functional, BaF3", "method_in_brief": "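Ba/F3 Bcr-Abl T315I cells stably carrying firefly luciferase, in saline, were injected i.v. into SCID nude mice (2 × 10^6 cells/0.1 mL). Imaging began 5−7 days later: i.p. D-luciferin, halothane anaesthesia, images after 5 min. Mice were randomised by signal and dosed by oral gavage once daily for 10 days (5, 10, 20 mg/kg/day; imatinib 100 mg/kg; vehicle). Luminescence was quantified; survival by Kaplan−Meier with log-rank test.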"}, "[27]": {"test": "Intrinsic clearance in rat liver microsomes at 1 uM", "type": "ADME, Microsome", "conditions": "read-out: CLH"}, "[28]": {"test": "Cytotoxicity against mouse BA/F3 cells expressing BCR-ABL Y253H mutant assessed as growth inhibition after 72 hrs by CCK-8 assay", "conditions": "BaF3, 72 h"}, "cells": {"test": "cells", "conditions": "Mus musculus, BaF3, 72 h"}},
  "note": "Calls of active or inactive are those of the source. The rule behind the calls is not given here.",
  "data": [
    {"smiles": "Cc1ccc(C(=O)Nc2ccc(CN3CCN(C)CC3)c(C(F)(F)F)c2)cc1C#Cc1cnc2[nH]ncc2c1", "note": "[OLVEREMBATINIB]", "values": [
      {"measurement": "IC50", "setting": "[1]", "value": 0.35, "unit": "nM"},
      {"measurement": "Activity", "setting": "BaF3 [2]", "value": "Dose-dependent effect"},
      {"measurement": "Tmax", "setting": "[3]", "value": 4, "unit": "h"},
      {"measurement": "Papp A→B", "setting": "[4]", "value": 0.32, "unit": "×10⁻⁶ cm/s"},
      {"measurement": "IC50", "setting": "[5]", "value": 1, "unit": "nM"},
      {"measurement": "TGI", "setting": "BaF3 [6]", "value": "inactive"},
      {"measurement": "Activity", "setting": "[7]", "value": "inactive"},
      {"measurement": "Activity", "setting": "BaF3 [8]", "value": "Active"},
      {"measurement": "Kd", "setting": "[9]", "value": 0.34, "unit": "nM"},
      {"measurement": "TGI", "setting": "K562 [10]", "value": "Dose-dependent effect"},
      {"measurement": "Activity", "setting": "[11]", "value": "inactive"},
      {"measurement": "inhibition (INH)", "setting": "[12]", "value": "Not Active"},
      {"measurement": "inhibition (INH)", "setting": "Cytochrome P450 1A2", "value": "Not Active"},
      {"measurement": "Papp B→A", "setting": "[13]", "value": 0.28, "unit": "×10⁻⁶ cm/s"},
      {"measurement": "IC50", "setting": "[14]", "value": 8.1, "unit": "nM"},
      {"measurement": "IC50", "setting": "[15]", "value": 2.6, "unit": "nM"},
      {"measurement": "IC50", "setting": "[16]", "value": 4, "unit": "nM"},
      {"measurement": "Kd", "setting": "[17]", "value": 0.71, "unit": "nM"},
      {"measurement": "AUC(0-t)", "setting": "[18]", "value": 2740, "unit": "ng·h/mL"},
      {"measurement": "Activity", "setting": "K562 [19]", "value": "Active"},
      {"measurement": "Activity", "setting": "BaF3 [20]", "value": "Active"},
      {"measurement": "IC50", "setting": "[21]", "value": 0.35, "unit": "nM"},
      {"measurement": "Activity", "setting": "[22]", "value": "inactive"},
      {"measurement": "Kd", "setting": "[23]", "value": 1.8, "unit": "nM"},
      {"measurement": "Kd", "setting": "[24]", "value": 0.46, "unit": "nM"},
      {"measurement": "Activity", "setting": "Mus musculus", "value": "Non-toxic"},
      {"measurement": "Activity", "setting": "[25]", "value": "inactive"},
      {"measurement": "Survival", "setting": "[26]", "value": 24.6, "unit": "days"},
      {"measurement": "microsomal CLint at 1 µM", "setting": "[27]", "value": 36.4, "unit": "µL/min/mg"},
      {"measurement": "IC50", "setting": "[28]", "value": 3, "unit": "nM"},
      {"measurement": "IC50", "setting": "cells", "value": 6, "unit": "nM"}
    ]}
  ]
}
